Results reported in ChEMBL document CHEMBL3785023, “Development and Pharmacological Characterization of Selective Blockers of 2-Arachidonoyl Glycerol Degradation with Efficacy in Rodent Models of Multiple Sclerosis and Pain” (J Med Chem, 2016).
The source made the active and inactive calls.

Key:
Heart [1] = experiment: Cardiotoxicity in Langendorff-perfused Sprague-Dawley rat heart assessed as time duration of action potential at 1 uM by ECG analysis (reference value: 75.65 +/- 0.87 milliseconds); format: toxicity, tissue-based
Heart [2] = experiment: Cardiotoxicity in Langendorff-perfused Sprague-Dawley rat heart assessed as intraventricular conduction time at 0.01 uM by ECG analysis (reference value: 14.26 +/- 0.71 milliseconds); format: toxicity, tissue-based, Cardiac ventricle
Heart [3] = experiment: Cardiotoxicity in Langendorff-perfused Sprague-Dawley rat heart assessed as time duration of action potential at 0.1 uM by ECG analysis (reference value: 75.65 +/- 0.87 milliseconds); format: toxicity, tissue-based
Mus musculus [4] = experiment: Toxicity in CD-1 mouse assessed as 2-AG level in spinal cord at 0.3 mg/kg, ip by LC-MS analysis (reference value: 6.4 +/- 0.4 pmol/g); format: organism-based; details: in vivo
Summary of the method: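 Male CD-1 mice received 0.3 mg/kg i.p. in 0.5% DMSO/saline, with formalin (1.25%, 30 µL) injected into the dorsal hind paw. Paw skin or spinal cord was taken at 5 min post-dose. Tissue was homogenized in CHCl3/MeOH/50 mM Tris-HCl (2:1:1) containing d5-2-AG, extracted with chloroform and analysed by LC-MS. n = 4; ANOVA with Bonferroni test.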

Heart [5] = experiment: Cardiotoxicity in Langendorff-perfused Sprague-Dawley rat heart assessed as coronary perfusion pressure at 1 uM (reference value: 57.45 +/- 2.58 mmHg); format: toxicity, tissue-based
[6] = Apparent permeability from luminal to abluminal side in human endothelial cells cocultured with pericytes at 100 uM after 20 to 60 mins by LC-UV analysis; format: ADME, cell-based, Endothelial cell
Summary of the method: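 Human BBB model: endothelial cells derived from hematopoietic stem cells, cocultured 6 days with pericytes. Compound (100 µM in Ringer + Hepes) added luminally together with Lucifer yellow as an integrity marker. Incubated 20, 40 and 60 min at 37 °C; abluminal compound measured by LC-UV. Papp = J/(A·C0).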

Salmonella typhimurium [7] = experiment: Mutagenicity in Salmonella typhimurium TA98 assessed as increase in number of colonies up to >200 uM by Ames test in presence of S9 fraction; format: toxicity, organism-based; details: salmonella enterica subsp. enterica serovar typhimurium
Heart [8] = experiment: Cardiotoxicity in Langendorff-perfused Sprague-Dawley rat heart assessed as intraventricular conduction time at 1 uM by ECG analysis (reference value: 14.26 +/- 0.71 milliseconds); format: toxicity, tissue-based, Cardiac ventricle
Salmonella typhimurium [9] = experiment: Mutagenicity in Salmonella typhimurium TA100 assessed as increase in number of colonies up to >200 uM by Ames test in presence of S9 fraction; format: toxicity, organism-based; details: salmonella enterica subsp. enterica serovar typhimurium
Heart [10] = experiment: Cardiotoxicity in Langendorff-perfused Sprague-Dawley rat heart assessed as heart rate at 0.001 uM by ECG analysis (reference value: 252.78 +/- 9.28 bpm); format: toxicity, tissue-based
Heart [11] = experiment: Cardiotoxicity in Langendorff-perfused Sprague-Dawley rat heart assessed as time duration of cardiac cycle length at 1 uM by ECG analysis (reference value: 238.38 +/- 9.23 milliseconds); format: toxicity, tissue-based
Mus musculus [12] = experiment: In vivo inhibition of MAGL in CD-1 mouse assessed as 2-AG level in pawskin at 0.3 mg/kg, ip coadministered with formalin by LC-MS analysis (reference value: 10.8 +/- 1.5 pmol/g); format: functional
Heart [13] = experiment: Cardiotoxicity in Langendorff-perfused Sprague-Dawley rat heart assessed as heart rate at 0.01 uM by ECG analysis (reference value: 252.78 +/- 9.28 bpm); format: toxicity, tissue-based
Mus musculus [14] = experiment: Toxicity in C57BL/6J mouse assessed as changes in locomotor activity at 3 mg/kg, ip; format: organism-based; details: in vivo
Mus musculus [15] = experiment: Antinociceptive activity in ip dosed CD-1 mouse assessed as inhibition of formalin-induced pain response compound administered 10 mins before formalin injection measured during early phase; format: functional; details: CD-1, ip, read-out: MED
Summary of the method: (§1)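 Male CD-1 mice, n = 6 per group, injected with formalin (1.25% in saline, 30 μL) into the dorsal hind paw. Inhibitor (0.1 or 0.3 mg/kg i.p. in 0.5% DMSO/saline) given 10 min before formalin. Where used, AM251 or AM630 (1 mg/kg i.p.) given 10 min before the inhibitor. Time spent lifting, licking, shaking or flinching the injected paw recorded every 5 min over 60 min.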

Mus musculus [16] = experiment: In vivo inhibition of MAGL in CD-1 mouse assessed as 2-AG level in spinal cord at 0.3 mg/kg, ip coadministered with formalin by LC-MS analysis (reference value: 3.8 +/- 0.4 pmol/g); format: functional
Heart [17] = experiment: Cardiotoxicity in Langendorff-perfused Sprague-Dawley rat heart assessed as corrected time duration of action potential at 0.001 uM by ECG analysis (reference value: 155.26 +/- 2.96 milliseconds); format: toxicity, tissue-based
Mus musculus [18] = experiment: Antinociceptive activity in CD-1 mouse assessed as inhibition of formalin-induced late phase pain response at 0.1 to 0.3 mg/kg, ip dosed 10 mins before formalin injection measured every 5 mins for 60 mins in presence of CB1 antagonist/inverse agonist AM251; format: functional, organism-based; summary of the method: as §1
Mus musculus [19] = experiment: (§2) Reduction of disease index score in myelin oligodendrocyte glycoprotein (35 to 55)-induced C57BL/6J mouse experimental autoimmune encephalomyelitis model of multiple sclerosis at 3 mg/kg, ip administered post CB2 antagonist/inverse agonist AM630 addition dosed on day 6 postimmunization up to 21 day postimmunization measured from day 12 postimmunization; format: functional, organism-based
Summary of the method: (§3)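 Female C57BL/6J mice immunized with MOG35-55 were randomly assigned to groups. They received 3 mg/kg i.p. daily from 6 days post-immunization up to 21±1 d.p.i. AM251 or AM630, 1 mg/kg i.p., was given 10 min before each dose for 14 days. Clinical score was recorded daily and as cumulative score, reported as mean ± SEM. Group sizes were 4–9 mice.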

[20] = biological target: Acyl-protein thioesterase 1/2 (Rattus norvegicus) (UniProt P70470+Q9QYL8); experiment: Inhibition of LYPLA1/2 in rat brain membranes at 500 to 1000 nM preincubated for 20 mins followed by fluorophosphonate-rhodamine addition measured after 30 mins by competitive affinity based proteomic profiling assay; format: cell membranes; details: Membrane
Acyl-protein thioesterase 1/2 (Rattus norvegicus), sequence (P70470 whole entry, looked up): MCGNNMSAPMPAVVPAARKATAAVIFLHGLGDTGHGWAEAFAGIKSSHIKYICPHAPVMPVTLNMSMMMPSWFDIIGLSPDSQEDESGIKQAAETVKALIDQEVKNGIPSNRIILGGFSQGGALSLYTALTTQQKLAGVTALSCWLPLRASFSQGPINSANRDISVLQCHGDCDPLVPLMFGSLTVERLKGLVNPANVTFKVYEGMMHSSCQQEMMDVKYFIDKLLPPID
Acyl-protein thioesterase 1/2 (Rattus norvegicus), sequence (Q9QYL8 whole entry, looked up): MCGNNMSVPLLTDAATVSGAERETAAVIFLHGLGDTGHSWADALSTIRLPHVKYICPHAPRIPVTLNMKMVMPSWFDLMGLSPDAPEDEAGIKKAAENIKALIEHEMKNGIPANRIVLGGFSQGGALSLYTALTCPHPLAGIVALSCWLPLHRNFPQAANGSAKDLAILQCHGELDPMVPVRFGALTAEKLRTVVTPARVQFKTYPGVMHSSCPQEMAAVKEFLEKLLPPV
Summary of the method: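 Rat brain membranes (1 mg/mL) preincubated with 1–1000 nM inhibitor or DMSO for 20 min at 37 °C. FP-rhodamine then added and incubated a further 30 min at 37 °C. Samples run on SDS-PAGE and serine hydrolase bands quantified by in-gel fluorescence.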

Mus musculus [21] = experiment: Antinociceptive activity in CD-1 mouse assessed as inhibition of formalin-induced early phase pain response at 0.1 to 0.3 mg/kg, ip dosed 10 mins before formalin injection measured every 5 mins for 60 mins in presence of CB1 antagonist/inverse agonist AM251; format: functional, organism-based; summary of the method: as §1
Mus musculus [22] = experiment: Antinociceptive activity in CD-1 mouse assessed as inhibition of formalin-induced pain response at 0.1 to 0.3 mg/kg, ip dosed 10 mins before formalin injection measured during early phase; format: functional, organism-based; summary of the method: as §1
Mus musculus [23] = experiment: as §2, with “CB1” for “CB2”, “AM251” for “AM630”; format: functional, organism-based; summary of the method: as §3
Mus musculus [24] = experiment: Analgesic activity in po dosed CD-1 mouse model of oxaliplatin-induced neuropathic pain assessed as reversal of lowering of threshold to cold stimuli administered on day 14 after oxaliplatin addition by cold plate test; format: functional, organism-based
Mus musculus [25] = experiment: Analgesic activity in CD-1 mouse model of oxaliplatin-induced neuropathic pain assessed as reversal of lowering of threshold to cold stimuli at 10 mg/kg, po coadministered with oxaliplatin for 14 days measured 24 hrs post last dose by cold plate test; format: functional, organism-based

O=C1[C@H](c2ccc(F)cc2)[C@@H](c2ccc3c(c2)OCO3)N1C1CCN(C(=O)n2cncn2)CC1 (racemic) [listing 1 of 2 here]
Time (Heart [1]): 76.02 ms | Time (Heart [2]): 13.5 ms | Time (Heart [3]): 75.36 ms | Activity (Mus musculus [4]): 9.7 pmol/g | Activity (Heart [5]): 75.19 mmHg | Papp at 100 µM [6]: 47 ×10⁻⁶ cm/s | Activity (Salmonella typhimurium [7]): Non-toxic | Time (Heart [8]): 13.75 ms | Activity (Salmonella typhimurium [9]): Non-toxic | Activity (Heart [10]): 254.38 bpm | Time (Heart [11]): 235.48 ms | Activity (Mus musculus [12]): 14.1 pmol/g | Activity (Heart [13]): 254.18 bpm | Activity (Mus musculus [14]): Non-toxic | minimal effective dose (Mus musculus [15]): 0.3 mg/kg | Activity (Mus musculus [16]): 6.6 pmol/g | Time (Heart [17]): 157.13 ms

O=C1[C@H](c2ccc(F)cc2)[C@@H](c2ccc3c(c2)OCO3)N1C1CCN(C(=O)n2cncn2)CC1 (racemic) [listing 2 of 2 here]
inhibition (Mus musculus [18]): inactive | Activity (Mus musculus [19]): inactive | inhibition [20]: Active | inhibition (Mus musculus [21]): inactive | inhibition (Mus musculus [22]): Active | Activity (Mus musculus [23]): inactive | Activity (Mus musculus [24]): Dose-dependent effect | Activity (Mus musculus [25]): Active
